Data taken from ChEMBL document CHEMBL1151912, “ACE inhibitors hypothesis generation for selective design, synthesis and biological evaluation of 3-mercapto-2-methyl-propanoyl-pyrrolidine-3-imine derivatives as antihypertensive agents” (2009).
Active and inactive are the calls of the source. The rule behind the calls is not given here.

Key:
Felis catus [1] = test: Antihypertensive activity in anesthetized normotensive cat assessed as mean reduction of systolic blood pressure at 0.00246 mmol/kg; type: functional, Artery
Felis catus [2] = test: Antihypertensive activity in anesthetized normotensive cat assessed as mean reduction of systolic blood pressure at 0.00246 mmol/kg relative to control; type: functional, Artery; parameters: scale not given: the % may be the effect or the level left
Outline: (§1)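 Normotensive adult cats dosed at 0.00246 mmol/kg. Systolic and diastolic blood pressure recorded in mmHg and reported as mean ± SE. The value is the mean % change from the control group. Significance versus control was tested at p < 0.05.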

Felis catus [3] = test: Antihypertensive activity in anesthetized normotensive cat assessed as mean reduction of diastolic blood pressure at 0.00246 mmol/kg; type: functional, Artery
Felis catus [4] = test: Antihypertensive activity in anesthetized normotensive cat assessed as mean reduction of diastolic blood pressure at 0.00246 mmol/kg relative to control; type: functional, Artery; parameters: scale not given: the % may be the effect or the level left; outline: as §1
Felis catus [5] = test: Hypotensive activity in anesthetized normotensive cat at 0.0012 mmol/kg; type: functional, organism-based
Felis catus [6] = test: Hypotensive activity in anesthetized normotensive cat at 0.0014 mmol/kg; type: functional, organism-based
Felis catus [7] = test: Hypotensive activity in anesthetized normotensive cat at 0.0031 mmol/kg; type: functional, organism-based
Felis catus [8] = test: Hypotensive activity in anesthetized normotensive cat at 0.00285 mmol/kg; type: functional, organism-based

| SMILES | Systolic blood pressure (Felis catus [1]) [mmHg] | Activity (Felis catus [2]) [%] | Diastolic blood pressure (Felis catus [3]) [mmHg] | Activity (Felis catus [4]) [%] | Activity (Felis catus [5]) | Activity (Felis catus [6]) | Activity (Felis catus [7]) | Activity (Felis catus [8]) |
| --- | --- | --- | --- | --- | --- | --- | --- | --- |
| C[C@H](CS)C(=O)N1CCC[C@H]1C(=O)O [CAPTOPRIL] | 105.9 | 20.91 | 97.6 | 21.89 | – | – | – | – |
| CCOC(=O)C(C)/N=C1\CCN(C(=O)C(C)CS)C1Cc1ccc(OC)cc1 (centres undefined) | 93.3 | 30.37 | 84 | 32.8 | Active | – | – | – |
| COc1ccc(CC2C(=O)CCN2C(=O)C(C)CS)cc1 (centres undefined) | 104.9 | 21.67 | 115 | 8 | – | Active | – | – |
| COc1ccc(CC2/C(=N/O)CCN2C(=O)C(C)CS)cc1 (centres undefined) | 121.9 | 9 | 109.7 | 12.22 | – | – | Active | – |
| COc1ccc(CC2/C(=N/CCO)CCN2C(=O)C(C)CS)cc1 (centres undefined) | 106 | 20.83 | 113.7 | 9 | – | – | – | Active |
